Drawing on ChEMBL document CHEMBL4130463, “Potential Anti-inflammatory Effects of the Fruits of Paulownia tomentosa” (J Nat Prod, 2017), this text covers IC50, Activity and Ki for twelve molecules.

Molecules are shown by their SMILES. The source made the active and inactive calls. No cut-off for these calls is given here.

For series [1], the target named is T1, Neutrophil elastase (Homo sapiens, UniProt P08246).
T1 sequence (P08246 whole entry): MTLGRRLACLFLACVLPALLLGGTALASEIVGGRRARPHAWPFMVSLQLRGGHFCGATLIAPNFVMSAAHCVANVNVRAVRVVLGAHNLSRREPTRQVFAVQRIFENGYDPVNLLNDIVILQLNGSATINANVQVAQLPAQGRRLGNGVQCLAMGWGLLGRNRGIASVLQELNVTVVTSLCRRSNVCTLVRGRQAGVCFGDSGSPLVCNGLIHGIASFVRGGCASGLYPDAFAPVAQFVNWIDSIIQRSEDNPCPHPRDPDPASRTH
Briefly: Inhibition of human neutrophil elastase using MeOSuc-AAPV-pNA as substrate measured after 30 mins by spectrometric method.

The subject of series [2] is A549. The experiment in a line: Cytotoxicity against human A549 cells assessed as effect on cell viability at 2.5 uM after 24 hrs by CCK8 assay. The following applies: a549, 24 h. The class given is cell-based. The gist of the method:
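A549 cells in RPMI 1640 with 10% FBS were seeded at about 1 × 10^4 cells/well and grown 16 h, then switched to FBS-free medium for 16 h. Compound added with or without TNF-α for 24 h. Viability measured in triplicate by CCK-8 absorbance and expressed as % of the negative control.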
On the technique in general: Tetrazolium dyes change colour on reduction, which living cells bring about.

Series [3] concerns A549. The experiment in a line: Antiinflammatory activity in human A549 cells assessed as reduction in TNFalpha-induced IL8 production at 2.5 uM after 24 hrs by ELISA. The class given is functional, cell-based. The gist of the method: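 A549 cells (ATCC) grown in RPMI 1640 with 10% FBS and penicillin/streptomycin at 37 °C, 5% CO2. Seeded and grown 16 h, then held 16 h in FBS-free medium. Treated with compound with or without TNF-α for 24 h. IL-8 measured by ELISA at 450 nm and expressed as % of the TNF-α-alone control. Means ± SD of three independent experiments.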

Series [4] addresses T1, Neutrophil elastase. Briefly: Noncompetitive inhibition of human neutrophil elastase using varying levels of MeOSuc-AAPV-pNA as substrate measured after 30 mins by double-reciprocal Lineweaver-Burk plot analysis.

For orientation: IC50 means the midpoint of a concentration-inhibition curve. The low end stands for higher potency, the high end for lower potency. In the case of `COc1ccc([C@@H]2CC(=O)c3c(cc4c(c3O)CCC(C)(CCCC(C)(C)O)O4)O2)cc1O` (some centres not stated), the concentration for half-maximal inhibition (IC50) on Neutrophil elastase [1] was above 100 µM.
`COc1cc([C@@H]2CC(=O)c3c(cc4c(c3O)CCC(C)(CCCC(C)(C)O)O4)O2)cc(OC)c1O` (some centres not stated) came in with an IC50 against Neutrophil elastase [1] above 100 µM.
For `CC(C)(O)CCCC1(C)CCc2c(cc3c(c2O)C(=O)C[C@@H](c2ccc(O)cc2)O3)O1` (some centres not stated), in the series with A549 [2], the Activity entry is listed as “Non-Toxic”. Moreover, in the series with A549 [3], the outcome was Active. The same molecule returned an IC50 against Neutrophil elastase [1] above 100 µM.
As for `COc1cc([C@@H]2CC(=O)c3c(cc4c(c3O)CCC(C)(CCCC(C)(C)O)O4)O2)cc(O)c1O` (some centres not stated), the Activity result in the series with A549 [2] is listed as “Non-Toxic”. Besides, in the series on A549 [3], the result was Active.
Usually Ki stands for a measure of affinity in units of concentration, obtained from inhibition or displacement. In the case of `O=c1cc(-c2ccc(O)c(O)c2)oc2cc(O)cc(O)c12` [LUTEOLIN], the Ki at Neutrophil elastase [4] came to 10.1 µM. On Neutrophil elastase [1], this molecule came in with an IC50 of 12.7 µM.
For `O=c1cc(-c2ccc(O)cc2)oc2cc(O)cc(O)c12` [APIGENIN], in that order: 49.9 µM and 46.1 µM.
With `COc1ccc([C@@H]2CC(=O)c3c(cc(O)c(C/C=C(\C)CCCC(C)(C)O)c3O)O2)cc1O`, the Activity result in the series with A549 [2] is reported as “Non-Toxic”. Besides, in the series with A549 [3], the outcome was Active.
Take `COc1cc([C@@H]2CC(=O)c3c(cc(O)c(C/C=C(\C)CCCC(C)(C)O)c3O)O2)cc(OC)c1O`: in the series on A549 [2], the Activity entry is on record as “Non-Toxic”. In the series with A549 [3], the outcome was Active.
`COc1cc([C@@H]2CC(=O)c3c(cc(O)c(C/C=C(\C)CCC=C(C)C)c3O)O2)cc(OC)c1O`: the IC50 on Neutrophil elastase [1] was found to be 71.3 µM.
In turn, `CC(C)=CCC/C(C)=C/Cc1c(O)cc2c(c1O)C(=O)C[C@@H](c1ccc(O)c(O)c1)O2` [NYMPHAEOL A] gave a Ki on Neutrophil elastase [4] of 15.7 µM. At Neutrophil elastase [1], this molecule showed an IC50 of 22.8 µM.
Consider `C=C(C)C(O)CC/C(C)=C/Cc1c(O)cc2c(c1O)C(=O)C[C@@H](c1cc(O)c(OC)c(O)c1)O2` (some centres not stated), for which, in the series with A549 [2], the Activity entry is listed as “Non-Toxic”. In the series with A549 [3], the result was Active.
For the molecule `CC(C)(O)CCCC1(C)CCc2c(cc3c(c2O)C(=O)[C@H](O)[C@@H](c2ccc(O)c(O)c2)O3)O1` (some centres not stated), the Activity entry with A549 [2] was “Non-Toxic”. Further, in the series on A549 [3], the result was Active.
